Screening results: PubChem BioAssay, several laboratories
Sampled rows, rich in hits. Any-hit rate of the full collection: about 2.2%.
MT stabilize HCS – microtubule stabilization, imaging screen | HeLa tubulin immunostaining HCS, 24 h; share of cells brighter than vehicle mean+2SD | % tubulin-high responders, % at 10 µM | 200,000 compounds, 0.83% hits | AID 2205;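 active = plate Z-score above 3 for both tubulin-high and condensed-nucleus cell shares, with cell loss under 80%, at 10 µM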;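 note: anti alpha tubulin signal scored within the nucleus-defined area of each cell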
BaF3 tox – reduces parental Ba/F3 cell viability, JAK2V617F counter-screen | CellTiter-Glo ATP luminescence | inhibition, % at 5.6 µM | 220,000 compounds, 1.1% hits | AID 1486;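 active = inhibition above a per-campaign cutoff, the mean inhibition of all tested compounds plus 3 SD, cut at about 27% in these data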;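 note: 0% = DMSO wells and 100% = JAK Inhibitor I control wells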
Ba/F3 V617F tox – reduce viability of Ba/F3 cells dependent on JAK2V617F. Ba/F3 EpoR-JAK2V617F viability, ATP luminescence. inhibition, % at 5.6 µM. 220,000 compounds, 1.1% hits;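 active = inhibition above the campaign mean plus 3 SD over all tested compounds, cut at about 24% in these data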;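 note: cytokine-independent growth of Ba/F3 cells driven by EpoR plus mutant JAK2; 0% = DMSO-treated cells and 100% = JAK inhibitor I control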
APP 5UTR inh – APP translation inhibition; SH-SY5Y APP 5'UTR-luciferase reporter, luminescence; inhibition, % at 2 µM; AID 1285; 190,000 compounds, 0.82% hits;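 active = inhibition above a set limit, derived from the sample mean plus 3 SD, cut at about 45% in these data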
IEC-6 cytotox – counter-screen for KLF5 inhibitors: cytotoxicity in IEC-6 cells; IEC-6 cytotoxicity, luminescence viability; inhibition, % at 5 µM; 290,000 compounds, 0.78% hits; AID 1825; in the data active = inhibition above about 22%;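 note: 0% = plate median of test compound wells and 100% = cytotoxic reference compound wells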
b-catenin transl – beta-catenin nuclear translocation modulation; 190,000 compounds, 0.3% hits; HeLa beta-catenin nuclear translocation, immunofluorescence imaging; nuclear translocation activity, % at 5 µM; AID 1665;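 active = nuclear translocation activity above 50% at 5 µM, with a well cell count of 50 or more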;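 note: per-cell ratio of nuclear to cytoplasmic median beta-catenin stain intensity; plate controls were DMSO negative control for no effect and GSK-3 inhibitor IX positive control for full effect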
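Assay system: human HeLa cells, native beta-catenin; doses: 5 µM primary, 0.02–20 µM confirmation; incubation: compound treatment 24 h, 37°C, 5% CO2; technique: fluorescence imaging of beta-catenin antibody stain plus DAPI; measure: % activation, nuclear-to-cytoplasmic median beta-catenin signal ratio per cell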
Active calls of the source: *; nt = no result given.

SMILES	MT stabilize HCS	BaF3 tox	Ba/F3 V617F tox	APP 5UTR inh	IEC-6 cytotox	b-catenin transl
CCOC(=O)/C(=N/Nc1ccc(C)cc1)S(=O)(=O)c1ccc(Cl)cc1	3	6	-1	63*	4	1
Cc1cccc(C)c1NC1=NC2(CCCCC2)N=C(N)N1	4	76*	-5	1	-2	-7
CN(C)Cc1c(-c2ccc(Cl)cc2)nc2ccc(Cl)cn12	1	4	-1	-19	9	4
C[N+]1(CC(=O)OC2CCCCCCCCCCC2)CCCC1	4	72*	73*	-3	9	nt
CCc1cccc(NC(=O)CCS(=O)(=O)c2ccc(Br)cc2)c1	nt	nt	nt	nt	1	nt
COc1ccccc1NC(=O)CN(c1ccccc1)S(=O)(=O)c1ccccc1	nt	nt	nt	nt	-3	nt
Cc1nc2cc(NS(=O)(=O)c3c(C)c(C)cc(C)c3C)ccc2s1	5	7	3	-11	6	0
COCc1ccc(C(=O)NC2CCCc3c2cnn3-c2cc(C)cc(C)c2)s1 (centres undefined)	nt	nt	nt	nt	7	nt
CCCc1nn(C(=O)c2ccccc2)c2c1C(=O)CC(C)(C)C2	2	2	-2	-6	0	nt
Oc1ccc(O)c(Cc2nc3ccccc3s2)c1	13*	6	4	-12	-2	0
Cc1ccc(C(=O)NN(C)c2nc3ccccc3nc2C(F)(F)F)cc1	41*	2	-4	-4	-8	11
CCC(=O)NC(c1ccc(OC)c(OC)c1)c1cc(Cl)c2cccnc2c1O (centres undefined)	6	39*	81*	62*	11	1
Cc1ccc(/C=N/NC(=O)c2cc(-c3cccnc3)nc3ccccc23)cc1	7	3	3	68*	5	83*
Cc1ccc(S(=O)(=O)N(C)C)cc1NC(=O)COC(=O)CCC(=O)c1cccs1	3	3	1	-10	-2	-4
Cc1ccc(/C=N/NC(=O)c2cccc([N+](=O)[O-])c2)o1	3	6	3	62*	1	-1
O=S(=O)(C/C(=C/CO)S(=O)(=O)c1ccccc1)c1ccccc1	1	100*	101*	80*	96*	-1
CCOC(=O)c1c(-c2ccccc2)cn2c(C)cc(C)nc12	7	1	4	-100	6	-6
CCCN1C=CC(=C2C(=O)c3ccccc3C2=O)C=C1	4	21	18	81*	18	nt
Oc1ccccc1N=Nc1nc(-c2ccccc2)c(-c2ccccc2)[nH]1	4	97*	98*	88*	0	4
CCCOc1ccc(/C=N/Nc2ccccc2[N+](=O)[O-])c(O)c1	4	4	-3	-173	-2	1
Cc1c(C)c2ccc(OCC(=O)NCCCN3CCCC3=O)cc2oc1=O	nt	nt	nt	nt	-6	nt
C#CCOCCOCCOCCNc1nc(N2CCN(C(=O)[C@H](Cc3cc4ccccc4[nH]3)n3cc([C@@H](N)CC(C)C)nn3)CC2)nc(N2CCN(C(=O)[C@H](Cc3cc4ccccc4[nH]3)n3cc([C@@H](N)CC(C)C)nn3)CC2)n1	2	3	-2	3	5	0
CCC(=NCCc1c(C)[nH]c2ccc(OC(F)(F)F)cc12)C1=C(O)CC(c2ccccc2)CC1=O (centres undefined)	10	4	-1	78*	-12	0
CN(C)S(=O)(=O)c1cccc(COc2ncnc3c(Cl)cc(Cl)cc23)c1	nt	nt	nt	nt	-4	nt
COc1ccc(NS(=O)(=O)c2ccc(N3CCOCC3)c(NC(=O)c3ccccc3Cl)c2)cc1	6	42*	43*	-2	2	0
SMILES	MT stabilize HCS	BaF3 tox	Ba/F3 V617F tox	APP 5UTR inh	IEC-6 cytotox	b-catenin transl
COc1ccc(C2C3=C(Nc4ncnn42)c2ccccc2CCC3)cc1 (centres undefined)	7	-1	-2	10	2	0
COc1ccc(C(=O)/C=C/c2ccsc2)cc1CSCC(=O)O	nt	nt	nt	nt	-5	nt
COc1cc(OC)c(C2N(C)c3ccccc3N2C)cc1OC	2	59*	53*	-11	-2	-1
COc1ccccc1-c1nn2c(C(F)(F)F)nnc2s1	14*	-3	-3	1	0	-3
CC(Sc1nnc2ccccn12)C(=O)Nc1ncc(Cl)cc1Cl (centres undefined)	3	-1	3	-6	4	-2
c1ccc(C2c3c(ccc4ccccc34)Oc3ncn4nc(-c5ccco5)nc4c32)cc1 (centres undefined)	12*	4	1	-13	3	-1
O=c1c2c3c(sc2nc(NCCO)n1CCc1ccccc1)CCCCC3	19*	12	4	3	10	32
Cc1ccc2c(c1)c1c(n2CC(O)CNC2CCCCC2)CCCC1 (centres undefined)	36*	10	4	-5	-4	1
Cc1cccc(/C=N/NC(=O)c2cc(C3CC3)nc3ccccc23)n1	nt	nt	nt	nt	0	nt
CCOC(=O)COc1cccc2c(=O)n(CC(=O)NCCc3ccccc3)ccc12	3	3	-3	12	-6	0
CCc1cc(=O)oc2cc3occ(-c4ccc(OC)c(F)c4)c3cc12	10	8	2	91*	6	66*
NC(=O)N/N=C/c1ccc(OCc2cccc(Cl)c2)cc1	5	4	1	-5	-1	0
CC[C@@H](C(=O)[C@@H](C)[C@@H](O)[C@H](C)CCc1ccc(C)c(O)c1C(=O)O)[C@H]1O[C@](CC)([C@H]2CC[C@](O)(CC)[C@H](C)O2)C[C@@H]1C	nt	nt	nt	nt	91*	nt
O=C(N/N=C/c1ccsc1)c1cc(-c2cccs2)nc2ccccc12	10*	8	2	45	5	1
C=CCn1c(SCc2c(C)noc2C)nc2cc(C(=O)O)ccc2c1=O	35*	6	-3	3	1	nt
COc1cc(C(=O)Nc2ccc(NC(=O)c3ccccc3)nc2)cc(OC)c1OC	nt	nt	nt	nt	4	nt
O=C(N/N=C/c1ccc(O)c(O)c1)c1ccc(CSc2cccc3cccnc23)cc1	4	27*	62*	6	5	-1
O=C(Nc1cccc(Cl)c1N1CCOCC1)c1ccc([N+](=O)[O-])o1	nt	-5	-3	nt	-8	3
CCOC(=O)C1=C(C)NC2=C(C(=O)OC2)C1c1ccccc1 (centres undefined)	28	3	-1	16	10	81*
O=C(CSc1ccccc1)Nc1ccc2c(c1)OCCO2	nt	nt	nt	nt	-2	nt
Cc1cc(NC(=S)N(CCCN2CCN(C)CC2)Cc2ccco2)ccc1Cl	4	27*	35*	-16	-5	-2
COc1ccc(/C=C2\CCCC3C2=NC(=S)NC3c2ccc(OC)cc2)cc1 (centres undefined)	9	10	-2	22	4	56*
CCCN(CCC)C(=O)c1ccc2nc(-c3ccc(OC)c(OC)c3)c(-c3ccc(OC)c(OC)c3)nc2c1	nt	nt	nt	nt	5	nt
O=C1Nc2ccccc2/C1=N/N=C/c1ccc(-c2ccc([N+](=O)[O-])cc2)o1	2	11	1	0	-1	-7
CC(/C=N/NC(=O)c1cc(-c2ccncc2)nc2ccccc12)=C\c1ccco1	16*	0	-3	88*	-6	49
O=C(Nc1ccccc1C(F)(F)F)N1CCN(c2ccccn2)CC1	3	89*	0	-10	5	-5
